The source made the active and inactive calls. The rule behind the calls is not given here.

The subject of assay [1] is HeLa. Put plainly: Inhibition of microtubule system in human HeLa cells at 10 nM after 18 hrs by confocal microscopic analysis. The class given is cell-based. The procedure, abridged:
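HeLa cells grown on poly-L-lysine coverslips and treated 18 h at 10^-8 M. Washed in HPEM (pH 6.6), fixed 15 min in 4% paraformaldehyde, permeabilized with 0.5% Triton X-100. Stained with anti-α-tubulin (1:150, 1 h), then CY3 anti-mouse IgG (1:100, 1 h, 4 °C). Imaged by confocal microscopy; representative of at least three experiments.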

Assay [2] concerns HeLa. Put plainly: Cell cycle arrest in human HeLa cells assessed as accumulation at G2/M phase at 10^-8 M incubated for 18 hrs by propidium iodide staining-based FACS flow cytometric analysis relative to control. Type of assay: functional. The procedure, abridged:
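HeLa cells treated 18 h at 10^-8 M, with untreated controls run in parallel. 2-4 x 10^5 cells fixed overnight in 70% ethanol at 4 °C, washed in PBS, then incubated 1 h at room temperature with 1 mg/mL RNAse A and 20 µg/mL propidium iodide. DNA content read by FACSCalibur flow cytometry; percentage of cells in G2/M. Representative of three experiments.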

The subject of assay [3] is HT-29. Put plainly: Cytotoxicity against human HT-29 cells assessed as growth inhibition after 72 hrs by XTT assay. The class given is functional, cell-based. The note with it: HT-29, 72 h. The procedure, abridged: (§1)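 Cells seeded at 1.5 x 10^3 per well (A549, HeLa, HT-29) or 3 x 10^3 (HL-60) in medium with 10% heat-inactivated FBS. Compound tested from 10-5 to 10-13 M for 72 h at 37 °C, then XTT readout. […] Triplicate wells, three experiments; mean ± S.D.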

In assay [4] the test system is A549. Put plainly: Cytotoxicity against human A549 cells assessed as growth inhibition after 72 hrs by XTT assay. Type of assay: functional, cell-based. Conditions: A549, 72 h. An outline of the steps: as §1
(Tetrazolium assays rely on reduction of a dye to a coloured formazan, in cell work by metabolically active cells.)

Assay [5] deals with HeLa. Put plainly: Cytotoxicity against human HeLa cells assessed as growth inhibition after 72 hrs by XTT assay.
The species entered for assay [6] is Bos taurus. Put plainly: Inhibition of bovine brain tubulin polymerization at 20 uM after 30 mins by spectrophotometry. An outline of the steps:
(§2)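 Bovine brain tubulin at 1.5 mg/mL, pH 6.7, in 0.1 M MES, 1 mM EGTA, 1 mM MgCl2, 1 mM β-ME, 1.5 mM GTP with ligand. Incubated 20 °C for 30 min, then on ice 10 min. Assembly read as the A450 rise on a shift from 4 to 38 °C; inhibition is plateau minus baseline against ligand-free control. IC50 from monoexponential fits.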

Assay [7] is described as follows: Inhibition of bovine brain tubulin polymerization after 30 mins by spectrophotometry. The arrangement: species or system Bos taurus. An outline of the steps: as §2
In assay [8] the test system is HL-60. Put plainly: Cytotoxicity against human HL60 cells assessed as growth inhibition after 72 hrs by XTT assay. The class given is functional, cell-based. Conditions: HL-60, 72 h. The procedure, abridged:
as §1

Assay [9] concerns HeLa. Put plainly: Induction of apoptosis in human HeLa cells assessed as processing of procaspase-3 into the p19/p17 active form at 50 nM by Western blotting analysis. Type of assay: functional, cell-based. An outline of the steps:
(§3)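 HeLa cells given 50 nM compound for several times; untreated controls run in parallel. About 5 x 10^6 cells lysed and run on reducing SDS gels (12% for caspase-3, 8% for PARP), then blotted to nitrocellulose. Probed overnight with anti-active caspase-3 (p19/p17) or C2.10 anti-PARP (116 kDa and p85), each 1:1000. β-actin loading control; ECL detection. Three experiments.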

Assay [10] deals with HeLa. Put plainly: Induction of apoptosis in human HeLa cells assessed as accumulation at sub-G0/G1 phase at 50 nM after 72 hrs by […] analysis. Type of assay: functional, cell-based. On the technique in general: A western blot detects proteins with antibodies after separation by electrophoresis.
The test system of assay [11] is HeLa. Put plainly: Induction of apoptosis in human HeLa cells assessed as PARP cleavage at 50 nM by Western blotting analysis. Type of assay: functional, cell-based. An outline of the steps:
as §3

Assay [12] relates to HeLa. Put plainly: Induction of apoptosis in human HeLa cells assessed as accumulation of DNA at sub-G0/G1 phase incubated for 24 hrs by propidium iodide staining-based FACS flow cytometric analysis relative to control. The note with it: in the assay text read “72 hrs” for “24 hrs”. The class given is functional. The procedure, abridged:
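Apoptosis counted as percentage of HeLa cells in the sub-G0/G1 peak. Cells fixed in 70% ethanol, stained 1 h with RNAse A (1 mg/mL) and propidium iodide (20 µg/mL), then read by flow cytometry. Time-course used 5-100 nM for 18-72 h.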
(A flow cytometer gives signals particle by particle.)

Assay [13] has as its system HeLa. Put plainly: Induction of apoptosis in human HeLa cells at 50 nM after 72 hrs by […] analysis in presence of caspase inhibitor z-VAD-fmk relative to control. The class given is functional.
For assay [14], the system named is HeLa. Put plainly: Induction of apoptosis in human HeLa cells at 50 nM after 72 hrs by […] analysis relative to control. The class given is functional.

What is called inhibition is how much of the control response was suppressed. Usually IC50 stands for the point on the concentration scale where inhibition reaches its midpoint. Regarding `COc1cc(C(=CC#N)c2ccc3c(c2)c(C#N)cn3C)cc(OC)c1OC`, the inhibition entry in [1] was “Active”. Moreover, the Activity in assay [2] was greater than 85%. The IC50 in assay [3] was determined as 2.1 nM; in assay [4], 4.9 nM; in assay [5], 3.5 nM; in [7], 4700 nM; in assay [8], 4.8 nM. In assay [6], this compound gave an inhibition of 90%. In addition, the outcome in assay [9], in assay [10] and in assay [11] was Active.

Regarding `C=C(c1cc(OC)c(OC)c(OC)c1)c1ccc2c(c1)c(C#N)cn2C`, the inhibition entry in assay [1] is “Active”. Besides, the Activity in [2] was greater than 83%; in [12] it was 20%; in assay [13] it was 5%; in [14], 19.5%. The IC50 was determined as 3.9 nM in assay [3]; 8.4 nM in assay [4]; 2.9 nM in [5]; 1200 nM in [7]; 1.3 nM in [8]. For the same compound, in assay [6], the inhibition was 93%. For the same compound, the outcome in assay [9], in [10] and in assay [11] was Active.

Consider `COc1cc(C(C)c2ccc3c(ccn3C)c2)cc(OC)c1OC` (configuration not stated), for which the inhibition result in assay [1] is “Active”. For the same compound, the Activity in assay [2] was greater than 85%. The IC50 was found to be 3.8 nM in assay [3]; 6.8 nM in [4]; 0.64 nM in [5]; 1000 nM in assay [7]; 0.33 nM in assay [8]. Moreover, the inhibition in [6] is 100%. Moreover, the outcome in [9], in assay [10] and in assay [11] was Active.

`C=C(c1cc(OC)c(OC)c(OC)c1)c1ccc2c(c1)c(C(N)=O)cn2C`: the inhibition entry in [1] is “Active”. The Activity in [2] is reported as greater than 85%. The IC50 in assay [3] came out at 0.51 nM; in assay [4], 1.8 nM; in assay [5], 0.25 nM; in [7] it was 900 nM; in [8], 0.11 nM. In [6], this compound came in with an inhibition of 93%. For the same compound, the outcome in assay [9], in assay [10] and in assay [11] was Active.

For the origin of these results see ChEMBL document CHEMBL2321691 (J Med Chem, 2013).
